According to ChEMBL document CHEMBL4393654, “Discovery and Early Clinical Development of an Inhibitor of 5-Lipoxygenase Activating Protein (AZD5718) for Treatment of Coronary Artery Disease” (J Med Chem, 2019):
Converted amounts (≈) assume the structure as drawn. The source made the active and inactive calls. The calls are words filed in the database; no cut-off is given here.

Assays:
[1] = target: T1, Arachidonate 5-lipoxygenase-activating protein (Homo sapiens, UniProt P20292); test: Inhibition of [3H]MK0591 binding to human FLAP expressed in […] cell membranes measured after 60 to 80 mins by microbeta scintillation counting method
T1 sequence (P20292 whole entry): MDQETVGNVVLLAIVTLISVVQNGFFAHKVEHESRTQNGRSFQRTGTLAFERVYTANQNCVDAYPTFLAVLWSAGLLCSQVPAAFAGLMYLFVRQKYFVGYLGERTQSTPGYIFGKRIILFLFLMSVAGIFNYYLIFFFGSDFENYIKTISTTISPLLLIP

[2] = Aqueous solubility of the compound in pH 7.4 phosphate buffer measured after 24 hrs by LC-MS/MS-based shake flask method; assay type: physicochemical
[3] = Octanol-phosphate buffer partition co-efficient, log D of the compound at pH 7.4 after 2 hrs by LC-MS/MS-based shake flask method; assay type: physicochemical
Method in brief: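 Distribution between octanol and water at pH 7.4.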

[4] = Passive apparent permeability across apical to basolateral side in human Caco2 cells at pH 6.5; assay type: ADME, cell-based; conditions: Caco-2, pH 6.5
Method in brief: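 Passive permeability across Caco-2 monolayers, measured in the A to B direction at pH 6.5.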

[5] = Intrinsic clearance in human hepatocytes assessed per million cells at 1 uM measured after 2 to 60 mins by LC-MS/MS analysis; assay type: ADME, cell-based, Hepatocyte; conditions: read-out: CLH
[6] = target: T2, Arachidonate 5-lipoxygenase-activating protein (Homo sapiens) (UniProt P20292); test: Inhibition of FLAP in human whole blood assessed as reduction in calcium ionophore-stimulated LTB4 production preincubated for 4 hrs followed by calcium ionophore stimulation and measured after 20 mins by EIA; assay type: tissue-based
T2 sequence (whole entry): T1 sequence (P20292 whole entry)
Method in brief: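 Fresh human whole blood was incubated with compound for 4 h, then stimulated with calcium ionophore, and LTB4 production was measured as the 5-LO pathway read-out. IC50 was also converted to a free value: IC50 × (Fu/100), where Fu = 100 − human plasma protein binding (%).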

[7] = Mutagenicity in Salmonella typhimurium TA100 in absence of rat S9 fraction by Ames test; assay type: toxicity; conditions: salmonella enterica subsp. enterica serovar typhimurium
Method in brief: (§1)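 Ames bacterial mutagenicity test in S. typhimurium TA98 and TA100. Run with and without metabolic activation by rat S9 fraction.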

[8] = Mutagenicity in Salmonella typhimurium TA100 in presence of rat S9 fraction by Ames test; assay type: toxicity, subcellular; conditions: salmonella enterica subsp. enterica serovar typhimurium; method in brief: as §1
[9] = Intrinsic clearance in rat hepatocytes assessed per million cells at 1 uM measured after 2 to 60 mins by LC-MS/MS analysis; assay type: ADME, cell-based, Hepatocyte; conditions: read-out: CLH
Method in brief: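 Rat hepatocyte incubation of the compound; intrinsic clearance measured after incubation.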

[10] = Mutagenicity in Salmonella typhimurium TA98 in presence of rat S9 fraction by Ames test; assay type: toxicity, subcellular; conditions: salmonella enterica subsp. enterica serovar typhimurium; method in brief: as §1
[11] = Mutagenicity in Salmonella typhimurium TA98 in absence of rat S9 fraction by Ames test; assay type: toxicity; conditions: salmonella enterica subsp. enterica serovar typhimurium; method in brief: as §1
[12] = target: T3, Prostaglandin G/H synthase 2 (Homo sapiens) (UniProt P35354); test: Activity at COX2 in human whole blood assessed as effect on LPS-induced PGE2 production preincubated for 15 mins followed by LPS-stimulation and measured after overnight incubation by EIA; assay type: tissue-based
T3 sequence (whole entry): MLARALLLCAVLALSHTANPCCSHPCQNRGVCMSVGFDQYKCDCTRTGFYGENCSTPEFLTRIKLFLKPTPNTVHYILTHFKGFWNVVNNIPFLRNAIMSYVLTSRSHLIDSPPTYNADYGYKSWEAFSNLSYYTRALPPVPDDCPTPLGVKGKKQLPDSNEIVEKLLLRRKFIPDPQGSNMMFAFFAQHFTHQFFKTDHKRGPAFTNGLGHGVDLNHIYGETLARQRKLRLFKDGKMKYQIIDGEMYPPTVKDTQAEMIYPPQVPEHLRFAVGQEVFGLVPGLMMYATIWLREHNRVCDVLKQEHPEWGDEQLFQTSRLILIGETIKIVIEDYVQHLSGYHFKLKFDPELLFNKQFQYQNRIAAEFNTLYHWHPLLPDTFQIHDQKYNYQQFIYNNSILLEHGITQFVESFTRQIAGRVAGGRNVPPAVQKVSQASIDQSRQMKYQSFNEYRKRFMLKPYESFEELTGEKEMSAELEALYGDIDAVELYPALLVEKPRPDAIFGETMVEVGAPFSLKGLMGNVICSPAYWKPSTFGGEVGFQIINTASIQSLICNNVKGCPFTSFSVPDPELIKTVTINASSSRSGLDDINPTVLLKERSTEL

THP-1 = test: Cytotoxicity against human THP1 cells assessed as reduction in cell viability measured after 48 hrs by resazurin assay; assay type: cell-based; conditions: THP-1, 48 h
[13] = target: Prostaglandin G/H synthase 1 (Homo sapiens) (UniProt P23219); test: Activity at COX1 in human whole blood assessed as effect on […] production by EIA; assay type: tissue-based
HepG2 = test: Cytotoxicity against human HepG2 cells assessed as reduction in ATP depletion in presence of glucose/galactose; assay type: cell-based

Chain of Prostaglandin G/H synthase 1 (Homo sapiens) (P23219 whole entry): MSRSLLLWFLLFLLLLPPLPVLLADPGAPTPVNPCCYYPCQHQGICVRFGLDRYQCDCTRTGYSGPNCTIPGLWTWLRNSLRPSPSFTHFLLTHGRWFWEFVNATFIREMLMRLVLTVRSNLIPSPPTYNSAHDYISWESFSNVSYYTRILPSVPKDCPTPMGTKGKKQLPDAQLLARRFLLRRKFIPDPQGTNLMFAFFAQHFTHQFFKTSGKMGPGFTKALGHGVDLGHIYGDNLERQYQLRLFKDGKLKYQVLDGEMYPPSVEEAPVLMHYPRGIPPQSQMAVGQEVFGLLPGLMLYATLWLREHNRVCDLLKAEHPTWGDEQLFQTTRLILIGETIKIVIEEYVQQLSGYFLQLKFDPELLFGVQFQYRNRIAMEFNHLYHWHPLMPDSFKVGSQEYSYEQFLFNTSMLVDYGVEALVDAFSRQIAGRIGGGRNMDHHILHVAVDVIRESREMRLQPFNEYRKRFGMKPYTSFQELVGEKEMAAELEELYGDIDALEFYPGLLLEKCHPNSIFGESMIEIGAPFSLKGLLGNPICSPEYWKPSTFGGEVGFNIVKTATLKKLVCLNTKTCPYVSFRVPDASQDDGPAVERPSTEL

| Compound | IC50 [1] [nM] | solubility thermodynamic at 24 h [2] [µM] | logD at 2 h [3] | Papp A→B [4] [×10⁻⁶ cm/s] | hepatocyte CLint at 1 µM [5] [µL/min/1e6 cells] | fIC50 [6] [nM] | Activity [7] | Activity [8] | hepatocyte CLint at 1 µM [9] [µL/min/1e6 cells] | Activity [10] | Activity [11] | Activity [12] | IC50 (THP-1) [nM] | Activity [13] | IC50 (HepG2) [nM] |
| --- | --- | --- | --- | --- | --- | --- | --- | --- | --- | --- | --- | --- | --- | --- | --- |
| Cc1cc(-c2ccc(C(=O)[C@@H]3CCCC[C@H]3C(=O)Nc3cnn(C)c3C(=O)O)cc2)[nH]n1 | 17 | 599 (≈ 261 µg/mL) | 0.2 | 0.21 | 3.2 | 570 | – | – | – | – | – | – | – | – | – |
| Cc1cc(-c2ccc(C(=O)[C@@H]3CCCC[C@H]3C(=O)Nc3cnn(C)c3C(N)=O)cc2)[nH]n1 | – | 475 (≈ 206 µg/mL) | 2.6 | 2.6 | 3 | 13 | Toxic | Toxic | 6.5 | Toxic | Toxic | – | – | – | – |
| Cc1cc(-c2ccc(C(=O)[C@@H]3CCCC[C@H]3C(=O)Nc3c(C)nn(C)c3C(N)=O)cc2)n[nH]1 | 101 | 399 (≈ 179 µg/mL) | 2.6 | 1.4 | < 1 | 8 | Toxic | Toxic | 5.7 | Toxic | Toxic | – | – | – | – |
| Cc1cc(-c2ccc(C(=O)[C@@H]3CCCC[C@H]3C(=O)Nc3cnn(C)c3C(=O)NO)cc2)[nH]n1 | 47 | 224 (≈ 101 µg/mL) | 2.1 | – | – | – | – | – | – | – | – | – | – | – | – |
| Cc1cc(-c2ccc(C(=O)[C@@H]3CCCC[C@H]3C(=O)Nc3cnn(C)c3S(N)(=O)=O)cc2)n[nH]1 | – | – | – | – | – | 6.5 | – | – | – | – | – | inactive | > 250000 | inactive | > 250000 |
| Cc1cc(-c2ccc(C(=O)[C@@H]3CCCC[C@H]3C(=O)Nc3cn(C)nc3C(N)=O)cc2)[nH]n1 | – | – | – | – | – | 22 | – | – | – | – | – | – | – | – | – |
| Cc1cc(-c2ccc(C(=O)[C@@H]3CCCC[C@H]3C(=O)Nc3cn(C)nc3C)cc2)n[nH]1 | 59 | 225 (≈ 91.2 µg/mL) | 3.1 | 20.5 | 4 | 7.4 | Non-Toxic | Non-Toxic | 12.8 | Non-Toxic | Non-Toxic | – | – | – | – |
